pCIP destab = lowers stability of the mouse p/CIP coactivator protein; Q05BA5; F442A p/CIP-EGFP cells, EGFP fluorescence, 16 h; decrease of EGFP signal, % at 10 µM; hit rate 0.01% among 290,000;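 active means EGFP signal decrease of at least 30% at 10 µM or well 3 SD below plate mean, unless failing retest; inactive means the rest, including hits failing retest or dose response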
GPR7 antagonist = antagonists of human GPR7 (neuropeptides B/W receptor 1). GPR7-expressing cells, fluorescence antagonist assay. hit rate 1.1% among 290,000. inhibition, % at 4.4 µM; in the data active means inhibition above about 16%, passing the limit was not always enough;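 further: cells stimulated with the agonist NPW; 0% = agonist with vehicle and 100% = vehicle without agonist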
Target sequence (P48145 whole entry, looked up): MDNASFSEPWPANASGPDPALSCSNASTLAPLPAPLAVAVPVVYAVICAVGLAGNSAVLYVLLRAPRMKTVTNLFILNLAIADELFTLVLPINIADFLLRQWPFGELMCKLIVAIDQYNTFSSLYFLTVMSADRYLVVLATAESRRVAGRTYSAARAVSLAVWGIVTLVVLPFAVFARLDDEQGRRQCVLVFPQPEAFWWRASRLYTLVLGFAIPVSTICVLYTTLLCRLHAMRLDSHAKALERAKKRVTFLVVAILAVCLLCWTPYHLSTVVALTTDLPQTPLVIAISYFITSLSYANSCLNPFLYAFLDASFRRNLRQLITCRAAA
DNA FID counter-1 = displaces DNA intercalator in HCV helicase counter-screen | DNA fluorescent intercalator displacement, fluorescence | inhibition, % at 7.9 µM | hit rate 0.17% among 290,000 | AID 1845;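 further: 0% = vehicle and 100% = reference compound; higher means more ethidium bromide displaced from hairpin DNA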
core dimer inh = HCV core protein dimerization inhibition; AID 1899; hit rate 0.33% among 300,000; inhibition, % at 5 µM; TR-FRET GST/Flag-core106 dimerization, 1536-well;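 active means inhibition above the mean of all tested compounds plus 3 SD, set per screening campaign, cut at about 45% in these data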
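Assay system – GST-tagged and Flag-tagged HCV core protein residues 1-106 · Quantity – core106 proteins, GST 13.5 nM and Flag 17 nM · Benchmarks – unlabelled core106 and no-GST-core106 wells · Read-out basis – percent inhibition of core106 dimerization signal · Detection – time-resolved FRET, ex 340 nm, em 617 and 671 nm · Schedule – 4 h at 22.5 °C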
NS3 helicase inh = blocks Hepatitis C virus NS3 helicase unwinding | hit rate 0.56% among 290,000 | NS3 helicase DNA unwinding, Cy5 molecular beacon fluorescence | inhibition, % at 10.9 µM;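 active means inhibition above the mean of all tested compounds plus 3 SD, set per campaign, cut at about 35% in these data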;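 further: 0% = DMSO wells and 100% = thioflavine S control wells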
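Measured by: Cy5 fluorescence, 0 and 60 min reads / Assay system: NS3 helicase fragment of HCV / Control set: low DMSO, high thioflavine S at 110 µM / Times: 1 h reaction at 25 °C, ATP-initiated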
NS3 helicase cf = confirmation of Hepatitis C virus NS3 helicase inhibitors. shares compounds with NS3 helicase inh. NS3 helicase DNA unwinding, Cy5 molecular beacon fluorescence. inhibition, % at 10.9 µM. hit rate 31% among 1,600;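 active means inhibition above the mean of all tested compounds plus 3 SD, cutoff set per campaign, cut at about 36% in these data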
DNA FID counter-2 = intercalator displacement, NS3 helicase counter-screen; hit rate 4% among 1,600; shares compounds with NS3 helicase inh; AID 1945; inhibition, % at 7.9 µM; DNA fluorescent intercalator displacement, fluorescence;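 further: 0% = vehicle and 100% = reference compound; higher means more displacement of ethidium bromide from the DNA hairpin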
FID counter DR = counter-screen for HCV NS3 helicase inhibitors: DNA intercalator displacement dose response. shares compounds with NS3 helicase inh. fluorescent intercalator displacement from DNA, fluorescence. IC50, µM. 120 tested, under 10 active. AID 2172; call rule not given here
Active calls of the source: *; x = not tested or not shown. An excerpt weighted towards active compounds, which were near 1.9% of everything screened. Unless noted, no stated cut-off is given here; in the data, active means inhibition above about 37%; inactive means the rest.

SMILES | pCIP destab | GPR7 antagonist | DNA FID counter-1 | core dimer inh | NS3 helicase inh | NS3 helicase cf | DNA FID counter-2 | others
CCOc1cccc(N2C(=O)CC(=O)NC2=O)c1 | 5 | -15 | -36 | -4 | 59* | -22 | 3
CCCCCc1nc2c(c(=O)c3ccccc3n2C)c(=O)n1C1CCCCCC1 | -3 | -4 | -5 | 23 | 2 | x | x
CNS(=O)(=O)c1ccc(-c2ccc(C=C3C(=O)NC(=O)NC3=O)o2)cc1 | -18 | -1 | 0 | 4 | 45* | -28 | 6
O=C1NC(=O)C(=Cc2ccc(-c3cc(Cl)ccc3[N+](=O)[O-])o2)C(=O)N1 | 13 | -9 | 15 | x | 14 | x | x
COc1cccc(N2C(=O)CC(=O)NC2=O)c1 | -6 | 9 | -21 | 2 | 28 | x | x
Cn1cccc1/C=C1/C(=O)NC(=S)N(Cc2ccc(F)cc2)C1=O | -6 | -10 | -9 | 66* | 45* | 78* | 18
Cc1cc(C)cc(-n2c(O)c(C=Nc3ccc(N4CCOCC4)cc3)c(=O)[nH]c2=S)c1 | -1 | -7 | -3 | 8 | 15 | x | x
Cc1ccc(N2C(=O)CC(=O)NC2=O)cc1Cl | -5 | 7 | -24 | -9 | 45* | -3 | 33
CCN(CC)C(=O)c1ccc2c(c1)C1C(Cl)C(Sc3ccccc3[N+](=O)[O-])CC1C(C(=O)O)N2 (stereo not given) | 2 | -5 | 13 | 20 | 18 | x | x
O=C1NC(=O)N(c2ccccc2)C(=O)/C1=C\c1ccc([N+](=O)[O-])s1 | -25 | -3 | -10 | 2 | 41* | 50* | 11 | FID counter DR=>79
O=[N+]([O-])O[C@H]1CO[C@H]2[C@@H]1OC[C@H]2O[N+](=O)[O-] | x | x | x | 5 | x | x | x
C=C1C(=O)O[C@@H]2C[C@@H](C)[C@H]3C=CC(=O)[C@]3(O)C[C@@H]12 | -14 | x | x | 47* | x | x | x
O=C(O)c1ccccc1NC(=O)N1C[C@H]2C[C@@H](C1)c1cccc(=O)n1C2 | -10 | -8 | 1 | 0 | 42* | -9 | 8
Cc1ccc2c(c1Cl)NC(C(=O)O)C1CC(Sc3ccccc3[N+](=O)[O-])C(Cl)C21 (stereo not given) | -2 | -1 | -5 | 66* | 14 | x | x
Cc1ccccc1-n1c(O)c(C=Nc2ccc(N(C)C)cc2)c(=O)[nH]c1=O | -7 | 3 | -20 | -12 | 43* | -12 | -14
CCCCn1c(NC(=O)c2ccc(Br)o2)c(C(=O)OCC)c2nc3ccccc3nc21 | -34 | 8 | -19 | -1 | 15 | x | x
C=C(C)[C@@]12OC3(c4ccccc4)O[C@@H]1C1[C@@H]4O[C@]4(CO)[C@@H](O)[C@]4(O)C(=O)C(C)=C[C@H]4[C@@]1(O3)[C@H](C)[C@H]2OC(=O)/C=C/C=C/c1ccccc1 (stereo not given in full) | x | x | x | 10 | x | x | x
CC1=C2[C@@H]3OC(=O)[C@H](C)C3CC[C@@]2(C)C=CC1=O (stereo not given in full) | 1 | -2 | -1 | 2 | 0 | x | x
Nc1ccc2ccc3cccc[n+]3c2c1 | -85 | 1 | 19 | 5 | 3 | x | x
O=c1c2cc(Br)ccc2[nH]c(=S)n1-c1ccccc1 | -5 | 29* | 9 | -1 | 1 | x | x
NS(=O)(=O)c1ccc(-c2ccc(C=C3C(=O)NC(=O)NC3=O)o2)cc1 | 13 | -4 | 1 | 10 | 26 | x | x
O=C1NC(=O)C(=Cc2ccc(-c3ccccc3[N+](=O)[O-])o2)C(=O)N1 | -11 | 16 | 5 | 1 | 45* | -22 | 20
CC1(C)C2([N+](=O)[O-])CN3CC1([N+](=O)[O-])CN(C2)C3c1ccccn1 (stereo not given) | 2 | -12 | -7 | 1 | -10 | x | x
CCN(CC)C(=O)c1ccc2c(c1)C1C=CCC1C(C(=O)O)N2 (stereo not given) | -18 | -1 | -35 | x | 42* | 86* | -3
COc1ccccc1-n1c(-c2ccc(C)cc2)nc2ccccc2c1=O | -2 | 1 | -28 | x | -7 | x | x
SMILES | pCIP destab | GPR7 antagonist | DNA FID counter-1 | core dimer inh | NS3 helicase inh | NS3 helicase cf | DNA FID counter-2 | others
CCN(CC)c1ccc(N=Cc2c(O)n(-c3ccc(Cl)cc3)c(=O)[nH]c2=O)cc1 | -15 | -11 | -1 | 13 | 7 | x | x
Cn1cccc1/C=C1/C(=O)NC(=O)N(Cc2ccc(F)cc2)C1=O | -19 | 5 | -11 | -2 | 33 | x | x
O=c1[nH]c(=S)n(-c2ccccc2F)c(O)c1C=Nc1ccc(N2CCOCC2)cc1 | -3 | -8 | -18 | 2 | 54* | 18 | -24
CCN(CC)P(=O)(c1n(CC)cc[n+]1CC)N(CC)CC | 24 | 1 | 2 | 0 | 4 | x | x
O=C1NC(=O)N(c2ccccc2)C(=O)/C1=C\c1ccc([N+](=O)[O-])o1 | -10 | -11 | -14 | 2 | 34 | x | x
CCCCCSc1cc(OC)c(CCN(C)C)cc1OC | 13 | 18 | 37* | -11 | -51 | x | x
C[n+]1c(-c2ccccc2)c2cc(N)ccc2c2ccc(N)cc21 | -64 | -12 | 38* | -71 | 34 | x | x
CN1CCC(N(C)c2nc(-c3ccc([N+](=O)[O-])cc3)nc3ccccc23)CC1 | -7 | 24 | 46* | x | -78 | x | x
CC(=O)N1CCN(c2ccc(N=Cc3c(O)n(-c4ccc(Cl)cc4)c(=O)[nH]c3=O)cc2)CC1 | -8 | -9 | -28 | 30 | 43* | -11 | -27
CN1CCc2cc3c(c4c2C1Cc1ccccc1-4)OCO3 (stereo not given) | -21 | -7 | 30 | 12 | 44* | -6 | 82*
COc1ccc2[nH]cc(CCN(C)C)c2c1 | 7 | -1 | 3 | 2 | 1 | x | x
CN(C)C1C(=O)C(C(N)=O)=C(O)C2(O)C(=O)C3=C(O)c4c(O)cccc4C(C)(O)C3CC12 (stereo not given) | -1 | -13 | 0 | 0 | 42* | 4 | 11
CCCCn1c(NS(=O)(=O)c2ccccc2)c(C(=O)OCC)c2nc3ccccc3nc21 | -18 | -2 | -31 | 5 | 37* | 58* | -39
O=c1[nH]c(=S)n(-c2ccc(Br)cc2)c(O)c1C=Nc1ccc(N2CCOCC2)cc1 | -2 | -6 | -11 | 18 | 37* | 11 | -14
CCN(CC)C(=O)c1ccc(NC(=O)CNC(C)c2cccc3ccccc23)cc1 (stereo not given) | 7 | 4 | -5 | 8 | 1 | x | x
O=C(O)c1ccccc1-c1ccc(C=C2C(=O)N(c3ccccc3)C(=S)N(c3ccccc3)C2=O)o1 | -4 | 12 | -20 | 10 | 42* | 69* | 9
CN1CCN(Cc2cn(C)c3ccccc23)CC1CCO (stereo not given) | 11 | -8 | -3 | -8 | 2 | x | x

Screening data deposited in PubChem by several laboratories.
